Assay [1] has as its target Aldo-keto reductase family 1 member B1 (Bos taurus) (UniProt P16116). Nature of the assay: In vitro inhibition of aldose reductase in partially purified bovine lens preparation at a concentration of 10e -7M. The essentials:
(§1)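 Enzyme from bovine lens, partially purified by the cited method with the final chromatographic step omitted. DL-Glyceraldehyde was the substrate. Test compounds were run in duplicate at 1×10⁻⁵, 1×10⁻⁶, 1×10⁻⁷ or 4×10⁻⁸ M. Values are % inhibition of enzymatic activity.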

For assay [2] the target is unchanged. Nature of the assay: In vitro inhibition of aldose reductase in partially purified bovine lens preparation at a concentration of 4*10e -8M. The essentials: as §1
Assay [3] relates to Rattus norvegicus. Nature of the assay: In vivo inhibition of galactitol accumulation in the sciatic nerve of rats fed 20% galactose for 4 day at 92 mg/kg/day dose. The assay is classed as functional.
Assay [4] has as its system Rattus norvegicus. Briefly: In vivo inhibition of galactitol accumulation in the diaphragm of rats fed 20% galactose for 4 day at 92 mg/kg/day dose. The assay is classed as functional. The essentials:
(§2)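 Male Sprague-Dawley rats (50–70 g) in groups of six were fed chow with 20% (w/w) galactose. Controls received 20% glucose instead. Test compound was mixed into the diet, and dose was calculated from actual food intake. Rats were killed by decapitation after 4 days. Result is % lowering of tissue galactitol versus galactose-fed controls, as the mean of six animals, compared by Dunnett's multiple comparison.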

In assay [5] the test system is Rattus norvegicus. Nature of the assay: In vivo inhibition of galactitol accumulation in the sciatic nerve of rats fed 20% galactose for 4 day at 82 mg/kg/day dose; NS = No Significant inhibition of polyol accumulation. The assay is classed as functional, organism-based. The essentials:
as §2

The subject of assay [6] is Rattus norvegicus. Nature of the assay: In vivo inhibition of galactitol accumulation in the diaphragm of rats fed 20% galactose for 4 day at 82 mg/kg/day dose; NS = No Significant inhibition of polyol accumulation. The assay is classed as functional, organism-based. Summed up: as §2
Assay [7] addresses Aldo-keto reductase family 1 member B1 (Bos taurus) (UniProt P16116). Briefly: In vitro inhibition of aldose reductase in partially purified bovine lens preparation at a concentration of 10e-6 M. The essentials:
as §1

The subject of assay [8] is Rattus norvegicus. Nature of the assay: In vivo inhibition of galactitol accumulation in the diaphragm of rats fed 20% galactose for 4 day at 105 mg/kg/day dose; NS = No Significant inhibition of polyol accumulation. The assay is classed as functional, organism-based. The essentials: as §2
Assay [9] has as its system Rattus norvegicus. Briefly: In vivo inhibition of galactitol accumulation in the sciatic nerve of rats fed 20% galactose for 4 day at 105 mg/kg/day dose; NS = No Significant inhibition of polyol accumulation. The assay is classed as functional, organism-based. The essentials:
as §2

In assay [10] the test system is Rattus norvegicus. Briefly: In vivo inhibition of galactitol accumulation in the diaphragm of rats fed 20% galactose for 4 day at 81 mg/kg/day dose. The assay is classed as functional. Summed up:
as §2

Assay [11] has as its system Rattus norvegicus. Briefly: In vivo inhibition of galactitol accumulation in the sciatic nerve of rats fed 20% galactose for 4 day at 95 mg/kg/day dose; NS= No Significant inhibition of polyol accumulation. The assay is classed as functional, organism-based.
Assay [12] concerns Rattus norvegicus. Briefly: In vivo inhibition of galactitol accumulation in the diaphragm of rats fed 20% galactose for 4 day at 115 mg/kg/day dose. The assay is classed as functional. The essentials:
as §2

Assay [13] has as its system Rattus norvegicus. Nature of the assay: In vivo inhibition of galactitol accumulation in the sciatic nerve of rats fed 20% galactose for 4 day at 115 mg/kg/day dose. The assay is classed as functional. Summed up: as §2
Assay [14] deals with Rattus norvegicus. Nature of the assay: In vivo inhibition of galactitol accumulation in the sciatic nerve of rats fed 20% galactose for 4 day at 91 mg/kg/day dose. The assay is classed as functional. Summed up: as §2
The test system of assay [15] is Rattus norvegicus. Briefly: In vivo inhibition of galactitol accumulation in the diaphragm of rats fed 20% galactose for 4 day at 91 mg/kg/day dose. The assay is classed as functional. Summed up:
as §2

Assay [16] concerns Rattus norvegicus. Briefly: In vivo inhibition of galactitol accumulation in the sciatic nerve of rats fed 20% galactose for 4 day at 101 mg/kg/day dose. The assay is classed as functional. The essentials: as §2
Assay [17] relates to Rattus norvegicus. Nature of the assay: In vivo inhibition of galactitol accumulation in the diaphragm of rats fed 20% galactose for 4 day at 101 mg/kg/day dose. The assay is classed as functional. The essentials: as §2
The subject of assay [18] is Rattus norvegicus. Nature of the assay: In vivo inhibition of galactitol accumulation in the diaphragm of rats fed 20% galactose for 4 day at 90 mg/kg/day dose. The assay is classed as functional. Summed up: as §2
In assay [19] the target is Aldo-keto reductase family 1 member B1 (Bos taurus) (UniProt P16116). Nature of the assay: In vitro inhibition of Aldose reductase in partially purified bovine lens preparation at a concentration of 10e -7M. The essentials: as §1
Assay [20] deals with Rattus norvegicus. Briefly: In vivo inhibition of galactitol accumulation in the diaphragm of rats fed 20% galactose for 4 day at 98 mg/Kg/day; NS = No Significant inhibition of polyol accumulation. The assay is classed as functional, organism-based. Summed up:
as §2

Assay [21] deals with Rattus norvegicus. Briefly: In vivo inhibition of galactitol accumulation in the sciatic nerve of rats fed 20% galactose for 4 day at 98 mg/kg/day dose; NS = No Significant inhibition of polyol accumulation. The assay is classed as functional, organism-based.
Assay [22] deals with Aldo-keto reductase family 1 member B1 (Bos taurus) (UniProt P16116). Briefly: In vitro inhibition of Aldose reductase in partially purified bovine lens preparation at a concentration of 4*10e -8M. Summed up: as §1
Assay [23] relates to Rattus norvegicus. Nature of the assay: In vivo inhibition of galactitol accumulation in the diaphragm of rats fed 20% galactose for 4 day at 102 mg/kg/day dose. The assay is classed as functional. The essentials: as §2
The test system of assay [24] is Rattus norvegicus. Nature of the assay: In vivo inhibition of galactitol accumulation in the sciatic nerve of rats fed 20% galactose for 4 day at 102 mg/kg/day dose. The assay is classed as functional. Summed up: as §2

As for `O=C(O)Cn1c(=O)c2cc(Br)ccc2n(Cc2ccc(Cl)c(Cl)c2)c1=O`, the values for the inhibition in assay [1] and in assay [2] were 83% and 47%, respectively. Besides, the Lowering was 62% in the assay with Rattus norvegicus [3] and 78% in the assay with Rattus norvegicus [4].
`Cc1nc2ccc(Br)cc2c(=O)n1CC(=O)O`: the figures for the inhibition in assay [1] and in assay [7] were 20% and 63%, respectively. The Lowering result in the assay on Rattus norvegicus [5] and with Rattus norvegicus [6] was “Not significant” in each case.
Turning to `O=C(O)Cn1c(=O)c2sccc2n(Cc2ccc(Br)cc2F)c1=O`, the Lowering entry in the assay on Rattus norvegicus [8] and in the assay with Rattus norvegicus [9] was “Not significant” each time. Also, the figures for the inhibition in [1] and in [2] were 68% and 43%, respectively.
Regarding `O=C(O)CN1Cc2ccccc2N(Cc2ccc(Cl)c(Cl)c2)C1=O`, the figures for the inhibition in [1] and in [2] were 68% and 41%, respectively. The Lowering was 38% in the assay with Rattus norvegicus [10] and “Not significant” with Rattus norvegicus [11].
Take `O=C(O)Cn1c(=O)c2ccccc2n(Cc2ccc(Br)cc2F)c1=O`: the inhibition (commonly the drop in the measured response relative to a control, in per cent) is 71% in [1] and 34% in assay [2]. For the same compound, the Lowering is given as 58% in the assay with Rattus norvegicus [12] and 54% in the assay with Rattus norvegicus [13].
On to `O=C(O)Cn1c(=O)c2cc(Cl)ccc2n(Cc2ccc(Br)cc2F)c1=O`, for which the figures for the inhibition in [1] and in [2] were 80% and 51%, respectively. Moreover, the Lowering with Rattus norvegicus [14] is given as 47%; with Rattus norvegicus [15] it was 78%.
Regarding `O=C(O)Cn1c(=O)n(Cc2ccc(Cl)c(Cl)c2)c(=O)c2cc(Cl)ccc21`, the results for the inhibition in assay [1] and in assay [2] were 88% and 64%, respectively. For the same compound, the Lowering is listed as 38% in the assay on Rattus norvegicus [16] and 68% in the assay on Rattus norvegicus [17].
In the case of `O=C(O)CN1CN(Cc2ccc(Br)cc2F)c2ccc(Cl)cc2C1=O`, the inhibition amounted to 51% in assay [1] and 23% in [2]. In addition, the Lowering result in the assay with Rattus norvegicus [11] is “Not significant”; with Rattus norvegicus [18] it was 38%.
With `O=C(O)Cn1c2ccc([N+](=O)[O-])cc2c(=O)n1Cc1ccc(Cl)c(Cl)c1`, the inhibition in [19] came to 41%; in assay [22] it was 27%. Besides, the Lowering entry in the assay on Rattus norvegicus [20] and in the assay on Rattus norvegicus [21] was “Not significant” each time.
On to `Cc1ccc2c(c1)c(=O)n(CC(=O)O)c(=O)n2Cc1ccc(Cl)c(Cl)c1`, for which the Lowering stood at 76% with Rattus norvegicus [23] and 65% in the assay on Rattus norvegicus [24]. Also, the inhibition turned out to be 80% in assay [1] and 40% in [2].

Values taken from ChEMBL document CHEMBL1125678, “Quinazolineacetic acids and related analogues as aldose reductase inhibitors” (J Med Chem, 1991).
